This passage reports IC50, Activity and inhibition results from ChEMBL document CHEMBL1156470, “Inhibition of the activation of multiple serine proteases with a cathepsin C inhibitor requires sustained exposure to prevent pro-enzyme processing” (J Biol Chem, 2007).

In assay [1] the target is T1, Neutrophil elastase (Homo sapiens, UniProt P08246).
T1 sequence (P08246 whole entry): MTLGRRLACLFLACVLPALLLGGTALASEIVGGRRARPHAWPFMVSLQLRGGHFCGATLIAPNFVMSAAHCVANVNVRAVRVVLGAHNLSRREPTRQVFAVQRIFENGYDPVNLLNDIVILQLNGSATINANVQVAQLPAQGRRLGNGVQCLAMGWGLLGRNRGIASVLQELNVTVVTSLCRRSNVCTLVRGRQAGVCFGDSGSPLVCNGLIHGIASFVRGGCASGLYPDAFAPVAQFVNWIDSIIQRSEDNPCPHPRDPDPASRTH
Kind of assay: Blockade of neutrophil elastase processing in human U937 cells after 7 days by fluorogenic substrate cleavage assay. The class given is cell-based, U-937. The method, boiled down:
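U937 seeded at 1×10^5 cells/ml with vehicle or inhibitor, passaged and diluted 10-fold into fresh medium with compound on days 3 and 5, harvested day 7. Cells washed and lysed in 20 mM Tris pH 7.5, 100 mM NaCl, 0.2% NP-40. NE rate measured with 400 μM MeOSuc-AAPV-AMC (ex 370/em 450 nm, 10 min). % inhibition vs vehicle, four wells per point.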

Assay [2] concerns the target Cathepsin S (Homo sapiens, UniProt P25774). Kind of assay: Inhibition of human recombinant cathepsin S after 10 mins.
Assay [3] deals with T2, Pro-cathepsin H (Homo sapiens, UniProt P09668).
T2 sequence (P09668 whole entry): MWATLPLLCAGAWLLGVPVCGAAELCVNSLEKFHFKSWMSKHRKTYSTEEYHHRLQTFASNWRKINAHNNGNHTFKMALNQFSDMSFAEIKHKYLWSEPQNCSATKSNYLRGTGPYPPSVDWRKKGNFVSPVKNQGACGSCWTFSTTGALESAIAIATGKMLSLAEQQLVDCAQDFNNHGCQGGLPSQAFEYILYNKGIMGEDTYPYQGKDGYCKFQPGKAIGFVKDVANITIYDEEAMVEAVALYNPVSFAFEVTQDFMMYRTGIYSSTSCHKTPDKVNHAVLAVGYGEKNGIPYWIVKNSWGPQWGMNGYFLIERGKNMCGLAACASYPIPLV
Kind of assay: Inhibition of human recombinant cathepsin H after 10 mins.

The subject of assay [4] is U-937 (Homo sapiens). Kind of assay: Effect on neutrophil elastase protein expression in human U937 cells at 30 uM after 7 days by Western blot.
Assay [5] addresses Cathepsin B (Homo sapiens, UniProt P07858). Kind of assay: Inhibition of human recombinant cathepsin B after 10 mins.
The target of assay [6] is Dipeptidyl peptidase 1 (Homo sapiens, UniProt P53634). Kind of assay: Inhibition of intracellular cathepsin C active site in human U937 cells assessed as reduction of Ala-4[125I]Phe-DMK labeled 23 kDa protein at 10 uM by autoradiography based pulse chase assay. The class given is cell-based. The conditions noted are these: U-937. The method, boiled down: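 U937 cells (200,000) preincubated 30 min with 10 μM competitor or 0.5% Me₂SO, then labelled 15 min with 0.5 nM Ala-4-[¹²⁵I]Phe-DMK. Quenched with 1 μM unlabelled probe, washed, and lysed in 20 mM MES pH 6.0, 50 mM NaCl, 0.5% NP-40. Run on reducing 10–20% SDS-PAGE; film exposed 6–24 h.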

The target of assay [7] is T3, Neutrophil elastase (Mus musculus) (UniProt Q3UP87).
T3 sequence (whole entry): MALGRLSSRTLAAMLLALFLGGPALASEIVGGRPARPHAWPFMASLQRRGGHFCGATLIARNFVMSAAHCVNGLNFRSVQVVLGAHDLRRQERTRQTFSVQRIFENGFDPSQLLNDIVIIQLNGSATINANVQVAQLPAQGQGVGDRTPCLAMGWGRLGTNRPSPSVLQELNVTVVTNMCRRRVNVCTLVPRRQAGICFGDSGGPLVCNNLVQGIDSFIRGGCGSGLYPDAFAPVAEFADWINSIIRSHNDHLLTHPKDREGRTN
The conditions noted are these: EcoM-G, 1 uM.

In assay [8] the test system is U-937. Kind of assay: Cytotoxicity against human U937 cells at 30 uM after 72 hrs annexin-V propidium iodide method. It counts as functional. The method, boiled down:
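U937 plated at 0.4×10^6 cells/ml, compound in Me₂SO (final 0.5%). Cells harvested and re-seeded every 24 h in medium with freshly added inhibitor, for 72 h. Viability by annexin V-FITC/propidium iodide two-colour flow cytometry; cells negative for both stains counted viable.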

Assay [9] deals with T4, Cathepsin G (Mus musculus, UniProt P28293).
T4 sequence (P28293 whole entry): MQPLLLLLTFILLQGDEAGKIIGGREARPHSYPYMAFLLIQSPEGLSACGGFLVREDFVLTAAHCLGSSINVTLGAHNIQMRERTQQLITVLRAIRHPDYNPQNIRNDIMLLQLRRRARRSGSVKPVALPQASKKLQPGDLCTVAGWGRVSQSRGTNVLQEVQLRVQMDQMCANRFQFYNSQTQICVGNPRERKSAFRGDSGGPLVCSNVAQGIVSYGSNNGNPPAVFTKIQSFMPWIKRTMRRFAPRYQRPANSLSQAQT
Kind of assay: Inhibition of cathepsin G activation in beta-estradiol differentiated mouse EcoM-G cells after 24 hrs. The class given is cell-based. The method, boiled down:
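EcoM-G cells (cultures <3 months old) washed and seeded at 0.5×10^6 cells/ml without β-estradiol. After 24 h, compound added in Me₂SO (final 0.5%), then cells differentiated a further 24 h, harvested and lysed. NE assayed with 400 μM MeOSuc-AAPV-AMC, CG with 1 mM Suc-AAPF-pNA (405 nm, 5 min), Pr-3 with 10 μM internally quenched substrate (ex 328/em 393 nm), all from the same lysates. IC50 from four-parameter Hill fit.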

The structures appear in SMILES notation. Active and inactive are the calls of the source. The calls are words filed in the database; no cut-off is given here. Some results are limits rather than exact numbers.

Chain of Dipeptidyl peptidase 1 (P53634 25-134 limits assumed): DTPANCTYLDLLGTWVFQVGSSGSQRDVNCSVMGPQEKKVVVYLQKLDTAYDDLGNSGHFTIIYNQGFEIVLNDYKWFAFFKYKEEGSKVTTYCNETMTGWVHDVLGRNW
Chain of Dipeptidyl peptidase 1 (P53634 231-394 limits assumed): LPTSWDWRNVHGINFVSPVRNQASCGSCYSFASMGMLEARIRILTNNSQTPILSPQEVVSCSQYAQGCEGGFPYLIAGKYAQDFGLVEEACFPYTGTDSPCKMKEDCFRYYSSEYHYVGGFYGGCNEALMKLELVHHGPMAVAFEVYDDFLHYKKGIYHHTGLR
Chain of Dipeptidyl peptidase 1 (P53634 395-463 limits assumed): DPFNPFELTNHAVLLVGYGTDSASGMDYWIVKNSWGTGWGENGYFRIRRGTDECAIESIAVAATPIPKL
Chain of Cathepsin S (P25774 whole entry): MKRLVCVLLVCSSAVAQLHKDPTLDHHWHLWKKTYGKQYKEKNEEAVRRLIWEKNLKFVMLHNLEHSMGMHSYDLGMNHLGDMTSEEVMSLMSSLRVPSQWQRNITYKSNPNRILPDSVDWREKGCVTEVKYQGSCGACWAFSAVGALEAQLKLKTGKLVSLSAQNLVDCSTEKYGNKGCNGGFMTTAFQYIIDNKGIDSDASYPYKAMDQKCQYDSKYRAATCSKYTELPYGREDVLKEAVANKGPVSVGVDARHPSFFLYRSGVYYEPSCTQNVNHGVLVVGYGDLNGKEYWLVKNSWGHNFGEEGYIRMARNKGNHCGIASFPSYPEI

One may read the IC50 as the concentration needed to halve the response being measured. For orientation: inhibition means the change of the read-out against control, counted positive when it falls. A higher inhibition goes with a response far below the control. Consider `N#C[C@@]1(NC(=O)[C@@H](N)Cc2cccs2)C[C@@H]1c1ccccc1.O=C(O)C(F)(F)F`, for which the IC50 in assay [1] was 0.22 µM; in [2], 5.9 µM; in [3] it was greater than 50 µM; in assay [5], greater than 50 µM; in assay [9], 0.48 µM. In addition, in [4], the result was inactive. In addition, the result in [6] was Active. The compound also registered an inhibition in [7] greater than 90%. Moreover, the Activity in [8] is recorded as 100%.
